According to ChEMBL document CHEMBL3102726, “Synthesis of tricyclic fused coumarin sulfonates and their inhibitory effects on LPS-induced nitric oxide and PGE2 productions in RAW 264.7 macrophages” (Bioorg Med Chem Lett, 2014):
Activity calls are given as the source filed them. No cut-off for these calls is given here.

How the values were obtained:
RAW264.7 [1] = test: Antiinflammatory activity against mouse RAW264.7 cells assessed as inhibition of LPS-induced PGE2 production at 5 uM administered 1 hr prior to LPS-challenge measured after 24 hrs by EIA; format: functional
Summary of the method: (§1)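 Single-concentration PGE₂ assay in LPS-stimulated RAW 264.7 cells: test compounds at 5 µM, reference NS398 at 3 µM. PGE₂ in culture media was quantified by EIA. Values are means ± SD of three independent experiments.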

RAW264.7 [2] = test: Antiinflammatory activity against mouse RAW264.7 cells assessed as inhibition of LPS-induced NO production at 5 uM after 24 hrs by Griess assay; format: functional
Summary of the method: (§2)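 Single-concentration NO assay: test compounds at 5 µM, reference L-NIL at 20 µM, in LPS-stimulated RAW 264.7 cells. Nitrite in the medium was measured by Griess reaction (A540). Values are means ± SD of three independent experiments.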

RAW264.7 [3] = test: Antiinflammatory activity against mouse RAW264.7 cells assessed as inhibition of LPS-induced PGE2 production administered 1 hr prior to LPS-challenge measured after 24 hrs by EIA; format: functional, cell-based
Summary of the method: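 Cells were pretreated for 1 h with compound at 0.1, 1, 10, 100 or 1000 nM, then given LPS (10 ng/mL) for 24 h. PGE₂ in culture media was quantified by EIA kit. Values are means ± SD of three independent experiments; ANOVA with Dunnett's post hoc test.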

RAW264.7 [4] = test: Antiinflammatory activity against mouse RAW264.7 cells assessed as inhibition of LPS-induced NO production after 24 hrs by Griess assay; format: functional, cell-based; conditions: RAW264.7, 24 h
Summary of the method: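 Cells were plated at 4 × 10⁵/well in DMEM with 10% FBS at 37 °C, 5% CO₂. They were incubated 24 h with LPS (1 µg/mL) plus compound at 1.60–100 µM. Medium was mixed 1:1 with Griess reagent (sulfanilamide/naphthylethylenediamine in phosphoric acid) for 10 min at room temperature, then A540 was read against fresh medium blanks.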

RAW264.7 [5] = test: Cytotoxicity against mouse RAW264.7 cells after 24 hrs by MTT assay; format: cell-based; conditions: RAW264.7, 24 h
Summary of the method: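 Cells were seeded at 10⁵/well and exposed to various concentrations of compound for 24 h. Viability was read by colorimetric MTT assay.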

RAW264.7 [6] = test: Antiinflammatory activity against mouse RAW264.7 cells assessed as inhibition of LPS-induced iNOS protein expression administered 1 hr prior to LPS-challenge measured after 24 hrs by SDS-PAGE analysis; format: functional, cell-based
Summary of the method: (§3)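 RAW 264.7 macrophages were pretreated for 1 h with or without 0.01, 0.1, 0.5, 1, 5 or 10 µM compound, then stimulated with LPS (10 ng/mL) for 24 h. Cell lysates were run on SDS–PAGE and transferred to PVDF. Blots were probed with iNOS and COX-2 antibodies, with β-actin as internal control.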

RAW264.7 [7] = test: Antiinflammatory activity against mouse RAW264.7 cells assessed as inhibition of LPS-induced COX2 protein expression administered 1 hr prior to LPS-challenge measured after 24 hrs by SDS-PAGE analysis; format: functional, cell-based; summary of the method: as §3
[8] = molecular target: T1, Prostaglandin G/H synthase 2 (Homo sapiens) (UniProt P35354); test: Inhibition of LPS-induced recombinant COX2 (unknown origin) activity expressed in mouse RAW264.7 cells at 0.1 to 5 uM after 10 mins; format: cell-based
T1 sequence (whole entry): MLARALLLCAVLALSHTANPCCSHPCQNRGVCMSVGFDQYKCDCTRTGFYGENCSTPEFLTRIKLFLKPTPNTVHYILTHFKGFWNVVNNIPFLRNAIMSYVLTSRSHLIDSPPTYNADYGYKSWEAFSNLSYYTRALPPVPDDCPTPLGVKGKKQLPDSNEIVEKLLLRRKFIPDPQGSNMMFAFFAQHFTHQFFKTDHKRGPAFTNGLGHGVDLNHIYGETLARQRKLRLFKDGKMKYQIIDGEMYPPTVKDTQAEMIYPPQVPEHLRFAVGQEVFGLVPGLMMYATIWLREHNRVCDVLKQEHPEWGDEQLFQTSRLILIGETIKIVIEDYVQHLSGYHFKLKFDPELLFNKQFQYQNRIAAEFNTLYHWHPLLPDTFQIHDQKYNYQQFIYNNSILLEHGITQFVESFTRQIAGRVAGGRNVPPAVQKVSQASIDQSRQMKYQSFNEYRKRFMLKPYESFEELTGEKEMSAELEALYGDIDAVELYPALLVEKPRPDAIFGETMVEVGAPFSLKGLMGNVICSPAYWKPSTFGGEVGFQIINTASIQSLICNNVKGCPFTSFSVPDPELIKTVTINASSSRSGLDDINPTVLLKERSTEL

RAW264.7 [9] = test: Ratio of L-NIL IC50 to compound IC50 for mouse RAW264.7 cells; format: functional
[10] = molecular target: T2, Nitric oxide synthase, inducible (Mus musculus) (UniProt P29477); test: Inhibition of LPS-induced iNOS activity in mouse RAW264.7 cells at 1 to 10 uM after 12 hrs
T2 sequence (whole entry): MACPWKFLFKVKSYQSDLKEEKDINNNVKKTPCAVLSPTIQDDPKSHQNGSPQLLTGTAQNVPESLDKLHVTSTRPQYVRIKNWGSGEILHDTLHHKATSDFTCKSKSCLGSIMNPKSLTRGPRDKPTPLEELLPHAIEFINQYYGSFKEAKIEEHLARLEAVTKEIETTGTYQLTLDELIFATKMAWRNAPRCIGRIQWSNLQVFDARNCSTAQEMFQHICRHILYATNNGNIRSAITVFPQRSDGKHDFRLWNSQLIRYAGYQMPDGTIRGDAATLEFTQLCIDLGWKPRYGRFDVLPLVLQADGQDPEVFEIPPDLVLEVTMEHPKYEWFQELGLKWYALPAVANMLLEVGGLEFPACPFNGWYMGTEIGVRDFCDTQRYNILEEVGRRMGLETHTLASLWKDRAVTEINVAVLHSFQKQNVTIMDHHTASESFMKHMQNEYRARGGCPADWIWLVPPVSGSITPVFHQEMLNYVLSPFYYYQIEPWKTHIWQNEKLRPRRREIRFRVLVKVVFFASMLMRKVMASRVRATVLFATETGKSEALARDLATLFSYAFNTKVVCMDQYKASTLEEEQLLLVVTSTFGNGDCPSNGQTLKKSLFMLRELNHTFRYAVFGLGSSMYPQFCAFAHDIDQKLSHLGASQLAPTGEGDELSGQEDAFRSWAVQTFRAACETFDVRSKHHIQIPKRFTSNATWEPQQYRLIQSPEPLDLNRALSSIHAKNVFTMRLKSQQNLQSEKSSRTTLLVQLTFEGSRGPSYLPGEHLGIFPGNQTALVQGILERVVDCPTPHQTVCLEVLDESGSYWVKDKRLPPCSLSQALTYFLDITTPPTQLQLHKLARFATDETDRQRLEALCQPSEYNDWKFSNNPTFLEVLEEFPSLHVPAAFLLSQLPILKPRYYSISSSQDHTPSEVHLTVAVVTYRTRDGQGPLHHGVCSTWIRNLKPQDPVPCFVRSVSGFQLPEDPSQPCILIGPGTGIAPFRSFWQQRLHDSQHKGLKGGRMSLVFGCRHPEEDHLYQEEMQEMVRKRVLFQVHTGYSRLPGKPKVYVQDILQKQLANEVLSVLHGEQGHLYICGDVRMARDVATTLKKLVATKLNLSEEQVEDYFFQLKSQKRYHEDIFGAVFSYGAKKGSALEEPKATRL

RAW264.7 [11] = test: Antiinflammatory activity against mouse RAW264.7 cells assessed as inhibition of LPS-induced NO production at 20 uM after 24 hrs by Griess assay; format: functional; conditions: RAW264.7, 24 h; summary of the method: as §2
RAW264.7 [12] = test: Antiinflammatory activity against mouse RAW264.7 cells assessed as inhibition of LPS-induced PGE2 production at 3 uM administered 1 hr prior to LPS-challenge measured after 24 hrs by EIA; format: functional, cell-based; summary of the method: as §1
RAW264.7 [13] = test: Antiinflammatory activity against mouse RAW264.7 cells assessed as inhibition of LPS-induced NO production administered 1 hr prior to LPS-challenge measured after 24 hrs by Griess assay; format: functional, cell-based
Summary of the method: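 RAW 264.7 cells were grown in DMEM with 10% FBS, penicillin and streptomycin at 37 °C under 5% CO2, then plated at 4 × 10^5 cells/well. Culture medium was mixed 1:1 with Griess reagent (equal volumes of 1% sulfanilamide in 5% phosphoric acid and 0.1% naphthylethylenediamine·HCl) for 10 min at room temperature, and nitrite was read at 540 nm against fresh-medium blanks.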

RAW264.7 [14] = test: Ratio of NS398 IC50 to compound IC50 for mouse RAW264.7 cells; format: functional

For `Cc1ccc(S(=O)(=O)Oc2ccc3c4c(c(=O)oc3c2)CCCCCC4)cc1`, the inhibition (RAW264.7 [1]) was “Active”, the inhibition (RAW264.7 [2]) was “Active” and the IC50 (RAW264.7 [3]) was 0.00675 µM. It also gave an IC50 (RAW264.7 [4]) of 40.7 µM and an IC50 (RAW264.7 [5]) of over 100 µM.
In the case of `CS(=O)(=O)Oc1ccc2c3c(c(=O)oc2c1)CCCCC3`, the inhibition (RAW264.7 [1]) is reported as “Active”, the inhibition (RAW264.7 [2]) is reported as “Active” and the IC50 (RAW264.7 [5]) is reported as 90.8 µM.
With `O=c1oc2cc(OS(=O)(=O)c3ccc(C(F)(F)F)cc3)ccc2c2c1CCCCC2` the inhibition (RAW264.7 [6]) was “Active”, the inhibition (RAW264.7 [7]) was “Dose-dependent effect” and the inhibition [8] was “Active”. The “Ratio IC50” value (RAW264.7 [9]) was 5.24, the “inhibition (INH)” value (RAW264.7 [1]) was 91.48% and the inhibition at 5 µM (RAW264.7 [2]; RAW264.7, 24 h) was 65.8%. For the same compound, the IC50 (RAW264.7 [3]) was 0.00645 µM, the IC50 (RAW264.7 [4]) was 3.84 µM and the IC50 (RAW264.7 [5]) was over 100 µM. For the same compound, the inhibition [10] was “inactive”.
For `Cc1ccc(S(=O)(=O)Oc2ccc3c4c(c(=O)oc3c2)CCCCC4)cc1`, the inhibition (RAW264.7 [1]) was “Active”, the inhibition (RAW264.7 [2]) was “Active” and the IC50 (RAW264.7 [5]) was over 100 µM.
For `CCS(=O)(=O)Oc1ccc2c3c(c(=O)oc2c1)CCCCC3`, the inhibition (RAW264.7 [1]) was “Active”, the inhibition (RAW264.7 [2]) was “Active” and the IC50 (RAW264.7 [5]) was 23.4 µM.
For `CCCS(=O)(=O)Oc1ccc2c3c(c(=O)oc2c1)CCCCC3`, the inhibition (RAW264.7 [1]) was “Active”, the inhibition (RAW264.7 [2]) was “Active” and the IC50 (RAW264.7 [5]) was 23.9 µM.
With `O=c1oc2cc(OS(=O)(=O)c3ccccc3)ccc2c2c1CCCCCC2` the inhibition (RAW264.7 [2]) was “Active” and the IC50 (RAW264.7 [5]) was over 100 µM.
In the case of `CS(=O)(=O)Oc1ccc2c3c(c(=O)oc2c1)CCCCCC3`, the inhibition (RAW264.7 [1]) is reported as “Active”, the inhibition (RAW264.7 [2]) is reported as “Active” and the IC50 (RAW264.7 [5]) is reported as 24.5 µM.
`CC(=N)NCCCC[C@H](N)C(=O)O` [L-NIL] gave an inhibition at 20 µM (RAW264.7 [11]) of 50% and an IC50 (RAW264.7 [4]) of 20.1 µM.
For `O=c1oc2cc(OS(=O)(=O)c3ccccc3)ccc2c2c1CCCCC2`, the inhibition (RAW264.7 [1]) was “Active”, the inhibition (RAW264.7 [2]) was “Active” and the IC50 (RAW264.7 [5]) was over 100 µM.
`CS(=O)(=O)Nc1ccc([N+](=O)[O-])cc1OC1CCCCC1` [NS-398] was tested, and the inhibition (RAW264.7 [12]) was “Active” and the IC50 (RAW264.7 [3]) was 0.00701 µM.
`NS(=O)(=O)Oc1ccc2c3c(c(=O)oc2c1)CCCCC3` [IROSUSTAT] was tested, and the IC50 (RAW264.7 [13]) was 85.8 µM, the inhibition (RAW264.7 [13]) was “Dose-dependent effect” and the IC50 (RAW264.7 [3]) was 0.081 µM. The inhibition (RAW264.7 [3]) was “Dose-dependent effect”.
With `CCCS(=O)(=O)Oc1ccc2c3c(c(=O)oc2c1)CCCCCC3` the “Ratio IC50” value (RAW264.7 [14]) was 1.74, the inhibition (RAW264.7 [1]) was “Active” and the inhibition (RAW264.7 [2]) was “Active”. It also gave an IC50 (RAW264.7 [3]) of 0.00402 µM, an IC50 (RAW264.7 [4]) of 10 µM and an IC50 (RAW264.7 [5]) of 9.2 µM.
`O=c1oc2cc(OS(=O)(=O)c3ccc(C(F)(F)F)cc3)ccc2c2c1CCCCCC2` was tested, and the inhibition (RAW264.7 [2]) was “Active”, the IC50 (RAW264.7 [3]) was 0.00604 µM and the IC50 (RAW264.7 [4]) was 75.3 µM. It also gave an IC50 (RAW264.7 [5]) of over 100 µM.
For `O=c1oc2cc(OS(=O)(=O)C3CC3)ccc2c2c1CCCCCC2`, the inhibition (RAW264.7 [1]) was “Active”, the inhibition (RAW264.7 [2]) was “Active” and the IC50 (RAW264.7 [5]) was 10.5 µM.
For `O=c1oc2cc(OS(=O)(=O)C3CC3)ccc2c2c1CCCCC2`, the inhibition (RAW264.7 [1]) was “Active”, the inhibition (RAW264.7 [2]) was “Active” and the IC50 (RAW264.7 [5]) was 20.3 µM.
For `CCS(=O)(=O)Oc1ccc2c3c(c(=O)oc2c1)CCCCCC3`, the inhibition (RAW264.7 [1]) was “Active”, the inhibition (RAW264.7 [2]) was “Active” and the IC50 (RAW264.7 [5]) was 21.5 µM.
